Assay results taken from ChEMBL document CHEMBL1146139, “Design and synthesis of novel HIV-1 protease inhibitors incorporating oxyindoles as the P2'-ligands” (Bioorg Med Chem Lett, 2006).

Key:
[1] = target: Human immunodeficiency virus type 1 protease (Human immunodeficiency virus 1, UniProt Q72874); test: Inhibitory activity against HIV protease
How it was run: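 Enzyme inhibition constants measured against HIV-1 protease following a previously published protocol. Values are means of two determinations.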

MT2 [2] = test: Cytotoxicity against MT2 cells; format: functional; conditions: Homo sapiens
MT2 [3] = test: Antiviral activity against HIV1 IIIB strain in MT2 cells; format: functional, cell-based
How it was run: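 IC50 from inhibition of HIV-1 IIIb-induced cytopathogenicity in MT-2 cells. Assays run in duplicate; values are means of two or three determinations.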

Ki [1] [nM] | SMILES | further results
7 | C=CCC1(N(CC(C)C)C[C@@H](O)[C@H](Cc2ccccc2)NC(=O)O[C@H]2CO[C@H]3OCC[C@H]32)C(=O)Nc2ccccc21 (stereo in doubt; 14b) | 
6 | CC(C)CN(C[C@@H](O)[C@H](Cc1ccccc1)NC(=O)O[C@H]1CO[C@H]2OCC[C@H]21)C1(C)C(=O)Nc2ccccc21 (stereo in doubt; 3a) | CC50 (MT2 [2]): > 10000 nM; IC50 (MT2 [3]; Homo sapiens, IIIB, MT2): 300 nM
60 | CC(C)CN(C[C@@H](O)[C@H](Cc1ccccc1)NC(=O)O[C@H]1CO[C@H]2OCC[C@H]21)C1(C)C(=O)N(C)c2ccccc21 (stereo in doubt; 16b) | 
3 | CC(C)CN(C[C@@H](O)[C@H](Cc1ccccc1)NC(=O)O[C@H]1CO[C@H]2OCC[C@H]21)C1(C)C(=O)Nc2ccccc21 (stereo in doubt; 3b) | IC50 (MT2 [3]; mt2): 480 nM
42 | CC(C)CN(C[C@@H](O)[C@H](Cc1ccccc1)NC(=O)O[C@H]1CO[C@H]2OCC[C@H]21)C1(C)C(=O)N(C)c2ccccc21 (stereo in doubt; 16a) | 
2 | C=CCC1(N(CC(C)C)C[C@@H](O)[C@H](Cc2ccccc2)NC(=O)O[C@H]2CO[C@H]3OCC[C@H]32)C(=O)Nc2ccccc21 (stereo in doubt; 14a) | 

Further lines, the compound ahead of its results:

SMILES | Ki [1] [nM] | further results
O=C(N[C@@H](Cc1ccccc1)[C@H](O)CN1CC=CCCC12C(=O)Nc1ccccc12)O[C@H]1CO[C@H]2OCC[C@H]21 (stereo partly specified) | > 1000 | 
C=CCCC1(N(CC=C)C[C@@H](O)[C@H](Cc2ccccc2)NC(=O)O[C@H]2CO[C@H]3OCC[C@H]32)C(=O)Nc2ccccc21 (stereo partly specified) | 47 | 
COc1ccc2c(c1)C(C)(N(CC(C)C)C[C@@H](O)[C@H](Cc1ccccc1)NC(=O)O[C@H]1CO[C@H]3OCC[C@H]31)C(=O)N2 (stereo in doubt; 15a) | 102 | 
COc1ccc2c(c1)C(C)(N(CC(C)C)C[C@@H](O)[C@H](Cc1ccccc1)NC(=O)O[C@H]1CO[C@H]3OCC[C@H]31)C(=O)N2 (stereo in doubt; 15b) | 130 | 
CC(C)(C)NC(=O)[C@@H]1C[C@@H]2CCCC[C@@H]2CN1C[C@@H](O)[C@H](Cc1ccccc1)NC(=O)[C@H](CC(N)=O)NC(=O)c1ccc2ccccc2n1 [SAQUINAVIR] |  | CC50 (MT2 [2]): > 10000 nM; IC50 (MT2 [3]; Homo sapiens, IIIB, MT2): 5 nM
O=C(N[C@@H](Cc1ccccc1)[C@H](O)CN1CCCCC12C(=O)Nc1ccccc12)O[C@H]1CO[C@H]2OCC[C@H]21 (stereo partly specified) | > 1000 | 
CC(C)CCN(C[C@@H](O)[C@H](Cc1ccccc1)NC(=O)O[C@H]1CO[C@H]2OCC[C@H]21)C1(C)C(=O)Nc2ccccc21 (stereo partly specified) | 7 | 
CC1(N(Cc2ccccc2)C[C@@H](O)[C@H](Cc2ccccc2)NC(=O)O[C@H]2CO[C@H]3OCC[C@H]32)C(=O)Nc2ccccc21 (stereo partly specified) | 26 | 
O=C(N[C@@H](Cc1ccccc1)[C@H](O)CN1CCCCCC12C(=O)Nc1ccccc12)O[C@H]1CO[C@H]2OCC[C@H]21 (stereo partly specified) | > 1000 | 
O=C(N[C@@H](Cc1ccccc1)[C@H](O)CN1CC=CCC12C(=O)Nc1ccccc12)O[C@H]1CO[C@H]2OCC[C@H]21 (stereo partly specified) | 126 | 
C=CCN(C[C@@H](O)[C@H](Cc1ccccc1)NC(=O)O[C@H]1CO[C@H]2OCC[C@H]21)C1(CC=C)C(=O)Nc2ccccc21 (stereo partly specified) | 5 | 
